Source: ChEMBL document CHEMBL1141667, “Synthesis and antimicrobial activities of 7-O-modified genistein derivatives” (2008)
Converted amounts (≈) assume the structure as drawn.

What was measured:
Assay type in all cases: functional
Bacillus subtilis = test: Antibacterial activity against Bacillus subtilis after 24 hrs by MTT assay
Method in brief: (§1)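 Broth microdilution MIC in MH medium. Compounds from a 50 mg/mL DMSO stock were serially diluted in medium. Inoculum was about 10⁵ cfu/mL, each concentration in triplicate, incubated at 37 °C for 24 h. MIC was read visually, then confirmed by adding PBS with 2 mg/mL MTT and incubating 4–5 h at room temperature. A compound-free medium control checked for any MTT effect on growth.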

Pseudomonas fluorescens = test: Antibacterial activity against Pseudomonas fluorescens after 24 hrs by MTT assay; method in brief: as §1
Staphylococcus aureus = test: Antibacterial activity against Staphylococcus aureus after 24 hrs by MTT assay; method in brief: as §1
Trichophyton rubrum = test: Antifungal activity against Trichophyton rubrum after 48 hrs by MTT assay
Method in brief: (§2)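 Antifungal MIC by microdilution in RPMI-1640 medium. Compounds came from a 50 mg/mL DMSO stock and were serially diluted. Inoculum was about 10⁵ cfu/mL, with triplicate wells per concentration, incubated at 37 °C for 48 h. MIC was judged visually, followed by PBS containing 2 mg/mL MTT for 4–5 h at room temperature for the colorimetric read. A compound-free control tested MTT interference.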

Aspergillus niger = test: Antifungal activity against Aspergillus niger after 48 hrs by MTT assay; method in brief: as §2
Candida albicans = test: Antifungal activity against Candida albicans after 48 hrs by MTT assay; method in brief: as §2
Escherichia coli = test: Antibacterial activity against Escherichia coli after 24 hrs by MTT assay; method in brief: as §1

| Compound | MIC (Bacillus subtilis) | MIC (Pseudomonas fluorescens) | MIC (Staphylococcus aureus) | MIC (Trichophyton rubrum) | MIC (Aspergillus niger) | MIC (Candida albicans) | MIC (Escherichia coli) |
| --- | --- | --- | --- | --- | --- | --- | --- |
| CCCN(CCC)CCCOc1cc(O)c2c(=O)c(-c3ccc(O)cc3)coc2c1 | 32 µg/mL (≈ 77.8 µM) | 45 µg/mL (≈ 109 µM) | 15.3 µg/mL (≈ 37.2 µM) | > 50 µg/mL | > 50 µg/mL | > 50 µg/mL | > 50 µg/mL |
| O=c1c(-c2ccc(O)cc2)coc2cc(OCCCn3cnc4ccccc43)cc(O)c12 | > 50 µg/mL | > 50 µg/mL | > 50 µg/mL | > 50 µg/mL | > 50 µg/mL | > 50 µg/mL | > 50 µg/mL |
| CCCCN(CCCC)CCCOc1cc(O)c2c(=O)c(-c3ccc(O)cc3)coc2c1 | > 50 µg/mL | 18.5 µg/mL (≈ 42.1 µM) | 17.1 µg/mL (≈ 38.9 µM) | > 50 µg/mL | > 50 µg/mL | > 50 µg/mL | > 50 µg/mL |
| CC(=O)N1CCN(c2ccc(OCC3COC(Cn4ccnc4)(c4ccc(Cl)cc4Cl)O3)cc2)CC1 (centres undefined) [KETOCONAZOLE] | – | – | – | 3.9 µg/mL (≈ 7.34 µM) | 7.8 µg/mL (≈ 14.7 µM) | 3.9 µg/mL (≈ 7.34 µM) | – |
| O=c1c(-c2ccc(O)cc2)coc2cc(OCCCCn3cnc4ccccc43)cc(O)c12 | > 50 µg/mL | > 50 µg/mL | 21.3 µg/mL (≈ 48.1 µM) | > 50 µg/mL | > 50 µg/mL | > 50 µg/mL | > 50 µg/mL |
| O=c1c(-c2ccc(O)cc2)coc2cc(OCCCN3CCNCC3)cc(O)c12 | > 50 µg/mL | > 50 µg/mL | 40 µg/mL (≈ 101 µM) | > 50 µg/mL | > 50 µg/mL | > 50 µg/mL | > 50 µg/mL |
| O=c1c(-c2ccc(O)cc2)coc2cc(OCCCCN3CCNCC3)cc(O)c12 | 15.5 µg/mL (≈ 37.8 µM) | 37.5 µg/mL (≈ 91.4 µM) | 20.1 µg/mL (≈ 49 µM) | > 50 µg/mL | > 50 µg/mL | > 50 µg/mL | > 50 µg/mL |
| O=c1c(-c2ccc(O)cc2)coc2cc(O)cc(O)c12 [GENISTEIN] | > 50 µg/mL | > 50 µg/mL | > 50 µg/mL | > 50 µg/mL | > 50 µg/mL | > 50 µg/mL | > 50 µg/mL |
| O=c1c(-c2ccc(O)cc2)coc2cc(OCCCN3CCCCC3)cc(O)c12 | > 50 µg/mL | > 50 µg/mL | > 50 µg/mL | > 50 µg/mL | > 50 µg/mL | > 50 µg/mL | > 50 µg/mL |
| O=c1c(-c2ccc(O)cc2)coc2cc(OCCCN3CCOCC3)cc(O)c12 | > 50 µg/mL | > 50 µg/mL | > 50 µg/mL | > 50 µg/mL | > 50 µg/mL | > 50 µg/mL | > 50 µg/mL |
| O=c1c(-c2ccc(O)cc2)coc2cc(OCCCBr)cc(O)c12 | > 50 µg/mL | > 50 µg/mL | > 50 µg/mL | > 50 µg/mL | > 50 µg/mL | > 50 µg/mL | > 50 µg/mL |
| CCCCN(CCCC)CCCCOc1cc(O)c2c(=O)c(-c3ccc(O)cc3)coc2c1 | 3.7 µg/mL (≈ 8.16 µM) | 13.2 µg/mL (≈ 29.1 µM) | 1.7 µg/mL (≈ 3.75 µM) | > 50 µg/mL | > 50 µg/mL | > 50 µg/mL | > 50 µg/mL |
| O=c1c(-c2ccc(O)cc2)coc2cc(OCCCN3CCCC3)cc(O)c12 | 48.5 µg/mL (≈ 127 µM) | 20.5 µg/mL (≈ 53.7 µM) | 18.5 µg/mL (≈ 48.5 µM) | 21.5 µg/mL (≈ 56.4 µM) | 23.5 µg/mL (≈ 61.6 µM) | 20.5 µg/mL (≈ 53.7 µM) | > 50 µg/mL |
| O=c1c(-c2ccc(O)cc2)coc2cc(OCCCCNCc3ccco3)cc(O)c12 | > 50 µg/mL | 12 µg/mL (≈ 28.5 µM) | 35.3 µg/mL (≈ 83.8 µM) | > 50 µg/mL | > 50 µg/mL | > 50 µg/mL | > 50 µg/mL |
| O=c1c(-c2ccc(O)cc2)coc2cc(OCCBr)cc(O)c12 | > 50 µg/mL | > 50 µg/mL | > 50 µg/mL | > 50 µg/mL | > 50 µg/mL | > 50 µg/mL | > 50 µg/mL |
| CCCN(CCC)CCCCOc1cc(O)c2c(=O)c(-c3ccc(O)cc3)coc2c1 | 19.5 µg/mL (≈ 45.8 µM) | 19.5 µg/mL (≈ 45.8 µM) | 10.5 µg/mL (≈ 24.7 µM) | > 50 µg/mL | > 50 µg/mL | > 50 µg/mL | > 50 µg/mL |
| O=c1c(-c2ccc(O)cc2)coc2cc(OCCCCn3ccnc3)cc(O)c12 | > 50 µg/mL | > 50 µg/mL | > 50 µg/mL | > 50 µg/mL | > 50 µg/mL | > 50 µg/mL | > 50 µg/mL |
| O=c1c(-c2ccc(O)cc2)coc2cc(OCCN3CCNCC3)cc(O)c12 | 47.5 µg/mL (≈ 124 µM) | 23.5 µg/mL (≈ 61.5 µM) | 17.5 µg/mL (≈ 45.8 µM) | > 50 µg/mL | > 50 µg/mL | > 50 µg/mL | > 50 µg/mL |
| CN1CCN(CCOc2cc(O)c3c(=O)c(-c4ccc(O)cc4)coc3c2)CC1 | > 50 µg/mL | > 50 µg/mL | 35.5 µg/mL (≈ 89.5 µM) | > 50 µg/mL | > 50 µg/mL | > 50 µg/mL | > 50 µg/mL |
| O=c1c(-c2ccc(O)cc2)coc2cc(OCCN3CCOCC3)cc(O)c12 | > 50 µg/mL | > 50 µg/mL | > 50 µg/mL | > 50 µg/mL | > 50 µg/mL | > 50 µg/mL | > 50 µg/mL |
| NC[C@H]1O[C@H](O[C@H]2[C@H](O)[C@@H](O[C@H]3O[C@H](CO)[C@@H](O)[C@H](N)[C@H]3O)[C@H](N)C[C@@H]2N)[C@H](O)[C@@H](O)[C@@H]1O [KANAMYCIN] | 1 µg/mL (≈ 2.06 µM) | 3.9 µg/mL (≈ 8.05 µM) | 1 µg/mL (≈ 2.06 µM) | – | – | – | 3.9 µg/mL (≈ 8.05 µM) |
| O=c1c(-c2ccc(O)cc2)coc2cc(OCCCCN3CCCC3)cc(O)c12 | 38.5 µg/mL (≈ 97.4 µM) | 23.1 µg/mL (≈ 58.4 µM) | 23.7 µg/mL (≈ 59.9 µM) | 48.5 µg/mL (≈ 123 µM) | > 50 µg/mL | > 50 µg/mL | > 50 µg/mL |
| O=c1c(-c2ccc(O)cc2)coc2cc(OCCn3cnc4ccccc43)cc(O)c12 | > 50 µg/mL | > 50 µg/mL | > 50 µg/mL | > 50 µg/mL | > 50 µg/mL | > 50 µg/mL | > 50 µg/mL |
| O=c1c(-c2ccc(O)cc2)coc2cc(OCCCCN3CCOCC3)cc(O)c12 | 35.5 µg/mL (≈ 86.3 µM) | > 50 µg/mL | 37.5 µg/mL (≈ 91.1 µM) | > 50 µg/mL | > 50 µg/mL | > 50 µg/mL | > 50 µg/mL |
| CN1CCN(CCCCOc2cc(O)c3c(=O)c(-c4ccc(O)cc4)coc3c2)CC1 | 30.3 µg/mL (≈ 71.4 µM) | 37.4 µg/mL (≈ 88.1 µM) | 27.2 µg/mL (≈ 64.1 µM) | > 50 µg/mL | > 50 µg/mL | > 50 µg/mL | > 50 µg/mL |
| O=c1c(-c2ccc(O)cc2)coc2cc(OCCNCc3ccco3)cc(O)c12 | > 50 µg/mL | > 50 µg/mL | > 50 µg/mL | > 50 µg/mL | > 50 µg/mL | > 50 µg/mL | > 50 µg/mL |
| O=c1c(-c2ccc(O)cc2)coc2cc(OCCN3CCCC3)cc(O)c12 | > 50 µg/mL | 28.5 µg/mL (≈ 77.6 µM) | 49.6 µg/mL (≈ 135 µM) | > 50 µg/mL | 39.8 µg/mL (≈ 108 µM) | > 50 µg/mL | > 50 µg/mL |
| O=c1c(-c2ccc(O)cc2)coc2cc(OCCn3ccnc3)cc(O)c12 | > 50 µg/mL | > 50 µg/mL | > 50 µg/mL | > 50 µg/mL | > 50 µg/mL | > 50 µg/mL | > 50 µg/mL |
